According to ChEMBL document CHEMBL4004813, “Oscarellin, an Anthranilic Acid Derivative from a Philippine Sponge, Oscarella stillans, as an Inhibitor of Inflammatory Cytokines in Macrophages” (J Nat Prod, 2017):
Calls of active or inactive are those of the source. The calls are words filed in the database; no cut-off is given here.

Experiments:
[1] = target: T1, NF-kappa-B inhibitor alpha (Mus musculus) (UniProt Q9Z1E3); assay: Inhibition of LPS-induced degradation of IkappaB-alpha in mouse RAW264.7 cells at 10 ug/ml preincubated for 2 hrs followed by LPS stimulation up to 45 mins by Western blot method; assay type: cell-based
T1 sequence (whole entry): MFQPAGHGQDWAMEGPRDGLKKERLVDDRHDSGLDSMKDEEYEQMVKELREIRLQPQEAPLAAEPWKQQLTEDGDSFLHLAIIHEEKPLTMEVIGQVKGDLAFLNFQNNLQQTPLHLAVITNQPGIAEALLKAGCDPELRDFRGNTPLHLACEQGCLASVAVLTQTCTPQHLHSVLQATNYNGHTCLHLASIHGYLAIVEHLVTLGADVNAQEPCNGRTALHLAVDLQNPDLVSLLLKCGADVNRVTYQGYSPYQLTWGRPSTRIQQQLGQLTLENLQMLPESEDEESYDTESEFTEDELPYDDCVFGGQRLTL
Outline: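 Cells were pretreated 2 h with 10 μg/mL, then given LPS 1 μg/mL for varying times. IκBα was detected in lysates by Western blot with ECL, using β-actin as internal control. Results are representative of three experiments.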

Homo sapiens = organism: Homo sapiens; assay: Inhibition of NF-kB (unknown origin) activation expressed in LPS-stimulated mouse RAW264.7 cells up to 10 ug/ml preincubated for 2 hrs followed by LPS stimulation for 4 hrs by luciferase reporter gene assay; assay type: cell-based
Outline: (§1)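 Cells were plated at 5 × 10^5/mL and transiently cotransfected by lipofection with pGL3-NF-κB-Luc or pGL2-AP-1-Luc plus a normalization plasmid. After 24 h they were pretreated 2 h with the compound (0.1, 1, 10 μg/mL for NF-κB), then given LPS 1 μg/mL for 4 h. Cells were washed in cold PBS, and luciferase was read in the lysates.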

RAW264.7 [2] = assay: Anti-inflammatory activity in mouse RAW264.7 cells assessed as reduction in LPS-induced NO production up to 10 ug/ml preincubated for 2 hrs followed by LPS stimulation for 24 hrs by Griess assay; assay type: functional, cell-based
Outline: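 RAW 264.7 cells were pretreated 2 h with 0.1–10 μg/mL, then given LPS 1 μg/mL for 24 h. Supernatant was mixed 1:1 with Griess reagent (sulfanilamide in 5% phosphoric acid plus α-naphthylamide) for 15 min at room temperature, and A550 was read. Nitrite served as the NO index. Dexamethasone 10 and 20 μM was the reference. Quintuplicates, mean ± SEM.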

[3] = target: Transcription factor p65 (Mus musculus) (UniProt Q04207); assay: Inhibition of p65 nuclear translocation in LPS-stimulated mouse RAW264.7 cells preincubated for 2 hrs followed by LPS stimulation for 4 hrs by Western blot method
Transcription factor p65 (Mus musculus), sequence (Q04207 whole entry): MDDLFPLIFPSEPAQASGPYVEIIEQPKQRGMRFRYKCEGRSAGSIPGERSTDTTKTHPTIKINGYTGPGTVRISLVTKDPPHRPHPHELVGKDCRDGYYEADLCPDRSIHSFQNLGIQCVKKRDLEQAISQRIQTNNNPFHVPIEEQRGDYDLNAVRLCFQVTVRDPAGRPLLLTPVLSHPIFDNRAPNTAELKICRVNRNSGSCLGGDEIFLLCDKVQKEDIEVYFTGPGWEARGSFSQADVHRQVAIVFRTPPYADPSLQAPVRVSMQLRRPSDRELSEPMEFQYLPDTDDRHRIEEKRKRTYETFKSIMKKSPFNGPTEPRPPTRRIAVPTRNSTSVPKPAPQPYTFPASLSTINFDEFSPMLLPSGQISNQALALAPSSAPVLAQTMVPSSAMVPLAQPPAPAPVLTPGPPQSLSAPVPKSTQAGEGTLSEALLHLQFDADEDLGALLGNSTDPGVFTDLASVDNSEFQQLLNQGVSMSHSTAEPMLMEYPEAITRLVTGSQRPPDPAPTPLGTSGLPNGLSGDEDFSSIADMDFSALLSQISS
Outline: (§2)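 Pretreatment was 2 h (0.1, 1, 10 μg/mL), then LPS 1 μg/mL for 4 h. Cytosolic extracts came from a 1500g, 10 min, 4 °C spin and nuclear fractions from 13000g, 10 min, 4 °C. p65, c-Jun and c-Fos were detected by Western blot (8% SDS-PAGE, PVDF, ECL), with β-actin as reprobe control.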

[4] = target: Transcription factor Jun (Mus musculus) (UniProt P05627); assay: Inhibition of LPS-induced nuclear translocation of AP-1 c-Jun component in mouse RAW264.7 cells up to 10 ug/ml preincubated for 2 hrs followed by LPS stimulation for 4 hrs by Western blot method; assay type: cell-based; outline: as §2
Transcription factor Jun (Mus musculus), sequence (P05627 whole entry): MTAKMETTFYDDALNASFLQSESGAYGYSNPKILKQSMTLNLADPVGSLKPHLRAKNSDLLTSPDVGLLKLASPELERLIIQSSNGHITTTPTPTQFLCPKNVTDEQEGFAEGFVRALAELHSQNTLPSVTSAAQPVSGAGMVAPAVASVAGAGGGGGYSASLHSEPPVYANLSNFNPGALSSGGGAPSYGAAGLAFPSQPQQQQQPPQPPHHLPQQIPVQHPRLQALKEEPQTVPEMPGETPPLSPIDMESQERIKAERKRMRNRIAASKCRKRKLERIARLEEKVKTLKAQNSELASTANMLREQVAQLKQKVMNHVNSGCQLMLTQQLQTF

[5] = target: MAP kinase p38 (Mus musculus) (UniProt P47811+O08911+Q9WUI1+Q9Z1B7); assay: Inhibition of LPS-induced MAPK p38 phosphorylation in mouse RAW264.7 cells up to 10 ug/ml preincubated for 2 hrs followed by LPS stimulation for 15 mins by Western blot method; assay type: cell-based
Outline: (§3)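 RAW 264.7 cells were preincubated 2 h at 0.1, 1 or 10 μg/mL, then exposed to LPS 1 μg/mL for 15 min. Lysates were resolved on 8% SDS-PAGE, transferred to PVDF and probed for the phosphorylated MAP kinases. Detection was by ECL, with membranes reprobed for β-actin as loading control.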

RAW264.7 [6] = assay: Anti-inflammatory activity in mouse RAW264.7 cells assessed as reduction in LPS-induced IL-6 production preincubated for 2 hrs followed by LPS stimulation for 24 hrs by ELISA; assay type: functional, cell-based
Outline: (§4)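 RAW 264.7 cells (DMEM, 10% heat-inactivated FBS, 37 °C, 5% CO2) pretreated 2 h with compound at 0.1, 1 or 10 μg/mL, then LPS 1 μg/mL for 24 h. TNF-α and IL-6 in the supernatant measured by sandwich ELISA. Dexamethasone 10 and 20 μM served as reference. Means ± SEM of quintuplicate replicates, one representative experiment.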

RAW264.7 [7] = assay: Anti-inflammatory activity in mouse RAW264.7 cells assessed as reduction in LPS-induced TNFalpha production preincubated for 2 hrs followed by LPS stimulation for 24 hrs by ELISA; assay type: functional, cell-based; outline: as §4
RAW264.7 [8] = assay: Anti-inflammatory activity in mouse RAW264.7 cells transfected with ATF-3 shRNA assessed as reduction in LPS-induced IL-6 production at 10 ug/ml preincubated for 2 hrs followed by LPS stimulation for 24 hrs by ELISA; assay type: functional, cell-based
Outline: (§5)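 Cells received compound at 10 μg/mL for 2 h, then LPS 1 μg/mL for 24 h. TNF-α and IL-6 in the medium were measured by ELISA and compared with control shRNA cells.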

Mus musculus = organism: Mus musculus; assay: Inhibition of LPS-induced JNK phosphorylation in mouse RAW264.7 cells up to 10 ug/ml preincubated for 2 hrs followed by LPS stimulation for 15 mins by Western blot method; assay type: cell-based; outline: as §3
RAW264.7 [9] = assay: Cytotoxicity against mouse RAW264.7 cells assessed as reduction in cell viability up to 100 ug/ml after 24 hrs by MTT assay; assay type: cell-based; settings: raw264.7, 24 h
Outline: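 RAW 264.7 cells were seeded at 5 × 10^4 per well and exposed 24 h to 0.1, 1, 10, 50 and 100 μg/mL. MTT was then added in full DMEM for 4 h, formazan was dissolved in DMSO, and OD was read at 550 nm.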

RAW264.7 [10] = assay: Anti-inflammatory activity in mouse RAW264.7 cells transfected with ATF-3 shRNA assessed as reduction in LPS-induced TNFalpha production at 10 ug/ml preincubated for 2 hrs followed by LPS stimulation for 24 hrs by ELISA; assay type: functional, cell-based; outline: as §5
[11] = target: Mitogen-activated protein kinase 1 and 3 (ERK2 and ERK1) (Mus musculus) (UniProt P63085+Q63844); assay: Inhibition of LPS-induced ERK1/2 phosphorylation in mouse RAW264.7 cells up to 10 ug/ml preincubated for 2 hrs followed by LPS stimulation for 15 mins by Western blot method; assay type: cell-based; outline: as §3
Mitogen-activated protein kinase 1 and 3 (ERK2 and ERK1) (Mus musculus), sequence (P63085 whole entry, looked up): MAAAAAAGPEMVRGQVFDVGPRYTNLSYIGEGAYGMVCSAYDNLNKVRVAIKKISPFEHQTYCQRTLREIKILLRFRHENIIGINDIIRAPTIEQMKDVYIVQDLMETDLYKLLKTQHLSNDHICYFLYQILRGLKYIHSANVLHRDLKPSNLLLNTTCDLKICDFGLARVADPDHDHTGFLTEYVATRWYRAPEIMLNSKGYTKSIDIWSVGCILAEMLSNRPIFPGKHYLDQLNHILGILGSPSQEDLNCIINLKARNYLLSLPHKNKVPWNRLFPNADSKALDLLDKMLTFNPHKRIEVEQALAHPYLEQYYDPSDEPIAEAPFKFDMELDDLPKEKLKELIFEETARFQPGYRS
Mitogen-activated protein kinase 1 and 3 (ERK2 and ERK1) (Mus musculus), sequence (Q63844 whole entry, looked up): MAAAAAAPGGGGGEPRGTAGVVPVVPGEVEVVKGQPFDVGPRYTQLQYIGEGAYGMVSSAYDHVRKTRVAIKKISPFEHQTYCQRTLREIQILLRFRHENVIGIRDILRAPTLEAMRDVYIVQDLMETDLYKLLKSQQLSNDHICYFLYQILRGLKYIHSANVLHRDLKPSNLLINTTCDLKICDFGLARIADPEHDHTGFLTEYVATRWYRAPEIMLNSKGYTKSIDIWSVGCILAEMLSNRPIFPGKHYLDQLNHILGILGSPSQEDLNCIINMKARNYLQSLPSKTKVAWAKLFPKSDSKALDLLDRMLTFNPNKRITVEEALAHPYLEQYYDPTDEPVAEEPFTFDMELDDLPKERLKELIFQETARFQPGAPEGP

[12] = target: Proto-oncogene c-Fos (Mus musculus) (UniProt P01101); assay: Inhibition of LPS-induced nuclear translocation of AP-1 c-Fos component in mouse RAW264.7 cells up to 10 ug/ml preincubated for 2 hrs followed by LPS stimulation for 4 hrs by Western blot method
Proto-oncogene c-Fos (Mus musculus), sequence (P01101 whole entry, looked up): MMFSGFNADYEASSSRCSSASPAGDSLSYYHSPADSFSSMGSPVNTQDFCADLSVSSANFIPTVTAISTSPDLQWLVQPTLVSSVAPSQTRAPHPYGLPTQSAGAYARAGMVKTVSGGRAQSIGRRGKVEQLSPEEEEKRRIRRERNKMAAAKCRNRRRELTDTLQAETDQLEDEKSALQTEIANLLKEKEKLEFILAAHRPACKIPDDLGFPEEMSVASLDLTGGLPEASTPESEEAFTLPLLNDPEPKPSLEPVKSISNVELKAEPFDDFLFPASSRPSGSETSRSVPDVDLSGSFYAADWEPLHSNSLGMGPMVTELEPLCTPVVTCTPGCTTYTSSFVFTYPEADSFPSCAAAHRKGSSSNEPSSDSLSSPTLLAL

[13] = target: Transcription factor Jun (Homo sapiens) (UniProt P05412); assay: Inhibition of AP-1 (unknown origin) activation expressed in LPS-stimulated mouse RAW264.7 cells preincubated for 2 hrs followed by LPS stimulation for 4 hrs by luciferase reporter gene assay; assay type: cell-based; outline: as §1
Transcription factor Jun (Homo sapiens), sequence (P05412 whole entry): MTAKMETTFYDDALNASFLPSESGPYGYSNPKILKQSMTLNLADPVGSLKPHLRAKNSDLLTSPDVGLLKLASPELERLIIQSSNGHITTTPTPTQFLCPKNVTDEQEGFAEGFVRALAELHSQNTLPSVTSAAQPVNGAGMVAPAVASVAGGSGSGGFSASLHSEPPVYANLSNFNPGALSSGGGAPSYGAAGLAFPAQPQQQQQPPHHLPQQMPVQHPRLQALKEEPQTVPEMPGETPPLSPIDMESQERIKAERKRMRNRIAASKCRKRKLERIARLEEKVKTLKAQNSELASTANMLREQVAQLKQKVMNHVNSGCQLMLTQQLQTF

RAW264.7 [14] = assay: Induction of LPS-induced ATF-3 expression in mouse RAW264.7 cells preincubated for 2 hrs followed by LPS stimulation for 4 hrs by Western blot method; assay type: functional, cell-based
Outline: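 Cells were pretreated 2 h (0.1–10 μg/mL), then stimulated with LPS 1 μg/mL for 4 h. ATF-3 was detected by Western blot (8% SDS-PAGE, PVDF, ECL) and quantified by densitometry, normalized to β-actin, in arbitrary units. Blots are representative of three experiments.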

inhibition [1]: Active
inhibition [3]: Dose-dependent effect
inhibition [4]: Active
inhibition [5]: inactive
inhibition [11]: Active
inhibition [12]: Active
inhibition [13]: Dose-dependent effect
Compound: NCCCOc1cccc(C(=O)O)c1N
inhibition (Homo sapiens): Active
Activity (RAW264.7 [2]): inactive
Activity (RAW264.7 [6]): Dose-dependent effect
Activity (RAW264.7 [7]): Dose-dependent effect
Activity (RAW264.7 [8]): inactive
inhibition (Mus musculus): Active
Activity (RAW264.7 [9]): Non-Toxic
Activity (RAW264.7 [10]): inactive
Activity (RAW264.7 [14]): Active
